Screening data from PubChem.
Shown are actives, neighbours in structure and some others; about 2.7% of the full set was active somewhere.
Yeast life ext: extends the lifespan of yeast. S. cerevisiae growth with nicotinamide, OD615; deaD strain in restrictive glucose medium. AID 775. inhibition of the nicotinamide effect, % at 10 µM. 130,000 compounds, 0.68% hits;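 active = inhibition above a set limit, placed 3 SD over the median of all compounds, cut at about 26% in these data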;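 also: 0% = nicotinamide-treated wells and 100% = cells grown without nicotinamide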
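System: DeaD-strain S. cerevisiae / Buffer or medium: CSMM-D, restrictive glucose (dextrose) synthetic minimal medium / Probe or stimulus: nicotinamide, 1.5 mM, co-present with compound / Compound: one concentration, 10 µM, DMSO 0.25% / Incubation: 48 h compound exposure at 30 °C, humidified / Technique: optical density (absorbance) at 615 nm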
Phagocytosis inh: blocks phagocytosis by macrophages; J774A.1 macrophage IgG-bead phagocytosis, imaging; inhibition, % at 5 µM; 110,000 compounds, 0.07% hits;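 active = inhibition above the mean of the plate negative controls plus 5 SD, cut at about 13% in these data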;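 also: phagocytic index as fraction of beads internalized from green versus red external bead signal; plate controls were DMSO negative control for no effect and cytochalasin-D positive control for full effect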
RAM network inh: yeast RAM network inhibition; 190,000 compounds, 1.8% hits; inhibition, % at 50 µM; S. cerevisiae dse1pr::URA3 reporter, 5-FOA growth OD615, 2 d; analog-sensitive cbk1-as2 kinase mutant strain; AID 868;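 active = inhibition above a set limit, 3 SD over mean compound inhibition, cut at about 8.4% in these data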;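 also: 0% = DMSO-only wells with no growth and 100% = 10 µM 1-NA-PP1 full growth; inhibition rescues growth on 5-FOA so higher OD means more RAM inhibition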
BB579 growth dn: reduces growth of yeast BB579 in restrictive medium | S. cerevisiae BB579 growth, OD615, 48 h | inhibition, % at 10 µM | 140,000 compounds, 0.51% hits | AID 804;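 active = inhibition above a set limit, 3 SD over the mean compound inhibition, cut at about 44% in these data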
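Detection: OD615 turbidity measurement; Material: Saccharomyces cerevisiae DeaD strain BB579, replicative lifespan model yeast; Timing: 48 h exposure, 30 °C; Doses: single 10 µM dose; Medium: CSMM-D restrictive synthetic medium containing dextrose (glucose); Controls: amphotericin B at 10 µg/mL as positive control.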
Active calls of the source: *; . = not tested or not shown.

SMILES | Yeast life ext | Phagocytosis inh | RAM network inh | BB579 growth dn
Cn1c(SCC(=O)Nc2ncc(C(F)(F)F)cc2Cl)nnc1-c1ccc(Cl)cc1 | 3.3 | -5.5 | 1.9 | -38.5
Cc1ccc(C(=O)Nc2ccc3c(c2)CCC3)o1 | -15.1 | 9.2 | -0.3 | -1.5
CCC(=O)OCCNc1cc(Sc2nc3ccccc3s2)c2nonc2c1[N+](=O)[O-] | 32.3* | -0.8 | 2.7 | -30.1
Nn1c(SCC(=O)NC2CCCc3ccccc32)nnc1-c1ccc(Cl)cc1Cl (configuration not stated) | 3.0 | -10.0 | 0.5 | -22.4
COc1ccc(OC)c(-c2csc(N(C)C(=O)Cc3ccccc3)n2)c1 | . | . | 9.8* | .
Cc1ccc2c(c1)c1c(n2C)C(C(N)=O)CCC1 (configuration not stated) | -20.8 | 0.5 | -0.5 | 13.6
CC(C)(C)C(=O)Nc1ccc(S(=O)(=O)c2ccc(NC(=O)C(C)(C)C)cc2)cc1 | -5.9 | -1.0 | 3.0 | -2.2
COc1ccc2[nH]c(=O)c(CN(Cc3cccs3)C(=S)Nc3cccc(C)c3)cc2c1 | -0.3 | -3.3 | 10.2* | 6.9
CCOC(=O)CSc1nnc(CCCCCN2C(=O)c3cccc4cccc(c34)C2=O)o1 | 9.9 | -6.2 | 10.8* | -60.5
Cc1ccc(S(=O)(=O)ON2C(=O)c3cccc4cccc(c34)C2=O)cc1 | 33.9* | -5.6 | 2.0 | -38.7
CCOC(=O)c1c(C)[nH]c(N=Nc2ccc(C)cc2C)c1C | -12.7 | 0.6 | 5.9 | -13.0
COc1ccc(CCNC(=O)c2cnn3c(C(F)F)cc(C)nc23)cc1OC | 3.3 | . | -0.8 | 50.8*
CC/C(C)=N/Nc1cccc([N+](=O)[O-])c1 | -9.1 | -9.8 | -0.2 | 97.8*
COc1ccc(C(=O)COC(=O)CNS(=O)(=O)c2ccc(C)cc2)cc1 | 0.0 | -10.8 | 2.5 | -43.6
O=C(O/N=C\c1ccc(N2CCCCC2)c([N+](=O)[O-])c1)c1c(F)cccc1F | -6.1 | . | 6.2 | -36.9
CC(C)C(c1nnnn1C1CCCC1)N1CCc2ccccc21 (configuration not stated) | -4.7 | -3.9 | 1.4 | -56.2
CCN(CC)S(=O)(=O)c1ccc2[nH]c(=O)cc(C(=O)Nc3ccc(C)c(S(=O)(=O)N(CC)CC)c3)c2c1 | 2.7 | -5.3 | 6.2 | -40.8
OC1CCN(c2cc(-c3ccccc3)nc3cc(-c4ccc(F)cc4)nn23)CC1 | . | . | 9.6* | .
NNC(=O)c1ccc(COc2cccc3ccccc23)cc1 | -8.2 | -5.0 | -0.8 | 89.8*
COc1cccc(-c2cc(C(F)(F)F)nc(NCc3ccco3)n2)c1 | -8.9 | . | 8.9* | -72.0
COc1ccc(CC(C)N2CCN(c3cccc(C(F)(F)F)c3)CC2)cc1OC (configuration not stated) | -8.8 | . | 1.4 | -8.4
Cc1cccc(OCCCCc2c(C)n[nH]c2C)c1C | -19.3 | -2.8 | -0.3 | 69.1*
COc1c(F)c(F)c(C(=O)Nc2ccc3oc(-c4ccncc4)nc3c2)c(F)c1F | -10.8 | -0.7 | 8.9* | -14.3
CC(C)(C)c1ccc(OCC(=O)N/N=C/c2ccc(N3CCOCC3)cc2)cc1 | 3.6 | -4.1 | -0.8 | -39.9
CCOC(=O)c1c(N)sc(C(O)(C(F)(F)F)C(F)(F)F)c1-c1ccc(F)cc1 | -11.8 | . | -1.8 | 48.2*
SMILES | Yeast life ext | Phagocytosis inh | RAM network inh | BB579 growth dn
Cc1ccc(/C=c2\sc3nc(-c4cccs4)nn3c2=O)o1 | 8.5 | -0.7 | 9.0* | -10.4
CCOC(=O)c1c(NC(=O)c2ccccc2Cl)sc2c1CCc1ccccc1-2 | -3.5 | -1.9 | 7.0 | -45.0
N/C(Cc1ccc(Cl)cc1)=N\OC(=O)c1cccc2ccccc12 | -11.3 | 2.5 | 1.5 | 99.0*
COc1ccc(-n2c(SCC#N)nnc2-c2ccc(NS(=O)(=O)c3ccc(C)cc3)cc2)cc1 | -5.4 | -0.6 | 8.5* | -43.1
S=C(Nc1ccc(Cl)cc1)c1nc2ccccc2s1 | 7.1 | -5.0 | 8.4* | -67.4
O=C(CCN1C(=O)c2ccccc2C1=O)Nc1ccc(-c2nc3ccccc3s2)cc1 | 1.0 | -2.9 | 8.9* | -21.3
CCOC(=O)c1c(N)sc(C(O)(C(F)(F)F)C(F)(F)F)c1-c1ccc(Cl)cc1 | -11.6 | -0.1 | -1.4 | 51.7*
CC(NC(=O)/C(=C/c1ccc(OC(F)F)cc1)c1ccccc1)c1ccccc1 (configuration not stated) | 17.3 | -4.4 | 9.6* | -15.4
COc1ccc(NC(=S)N(Cc2cccnc2)Cc2cc3cc(OC)c(OC)cc3[nH]c2=O)cc1 | . | . | 8.6* | .
O=C(Oc1cccccc1=O)c1ccccc1 | . | . | -0.8 | .
Cc1c(C(=O)N2CCN(c3ccccn3)CC2)oc2ccccc12 | -10.4 | -0.3 | 1.4 | -49.9
CCCNC(=O)NC(=O)COC(=O)c1ccc(OC)c(S(=O)(=O)N2CCCc3ccccc32)c1 | 0.6 | -0.2 | 4.3 | -15.3
C=CCSc1nc2sc3c(c2c(=O)n1CC=C)CCc1ccccc1-3 | -0.8 | -7.8 | -0.8 | 0.8
CC(C)OC(=O)CSc1nc2c(c(C3CC=CCC3)c1C#N)CCC2 (configuration not stated) | -7.9 | 0.6 | 10.7* | -22.7
COc1ccc(Oc2nc(OC)cc(OC)n2)cc1 | . | . | 0.7 | .
O=C1c2ccccc2C(=O)N1CSc1nnnn1-c1ccccc1 | -9.7 | . | 1.3 | -27.6
